Data reported in ChEMBL document CHEMBL4354866, “TREK Channel Family Activator with a Well-Defined Structure-Activation Relationship for Pain and Neurogenic Inflammation” (J Med Chem, 2020).
The source made the active and inactive calls.

Legend:
[1] = biological target: T1, Potassium channel subfamily K member 2 (Homo sapiens) (UniProt O95069); experiment: Activation of recombinant human TREK1 expressed in HEK293T cells assessed as increase in K+ current amplitude at 30 uM by whole cell voltage clamp electrophysiological analysis; format: cell-based
T1 sequence (whole entry): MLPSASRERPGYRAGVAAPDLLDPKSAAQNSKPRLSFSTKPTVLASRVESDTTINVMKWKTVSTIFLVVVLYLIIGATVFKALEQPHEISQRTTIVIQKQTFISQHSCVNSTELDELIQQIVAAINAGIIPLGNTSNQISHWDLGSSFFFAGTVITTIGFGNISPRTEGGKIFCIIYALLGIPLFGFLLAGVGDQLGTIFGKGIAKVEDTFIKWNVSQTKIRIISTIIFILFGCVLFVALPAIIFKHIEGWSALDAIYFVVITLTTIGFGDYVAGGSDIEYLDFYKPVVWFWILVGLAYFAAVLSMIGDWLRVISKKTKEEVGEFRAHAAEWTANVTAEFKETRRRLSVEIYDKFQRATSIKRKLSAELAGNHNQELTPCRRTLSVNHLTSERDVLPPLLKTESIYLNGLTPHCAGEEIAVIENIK

Mus musculus [2] = experiment: Analgesic activity in mouse assessed as increase in tail flick latency time at 5 mg/kg, ip at 52 degC by tail immersion test; format: functional, organism-based
Outline: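 Male BALB/c or C57BL/6 mice, 6–8 weeks, acclimated in a holder 15 min/day for 3 days. Distal 3 cm of tail immersed at 5, 20, 40, 46 or 52 °C; flick latency recorded, cut-off 15 s. Compound i.p. in 5% DMSO/5% Tween 80/90% saline (1.25–10 mg/kg at 52 °C; 5 mg/kg across temperatures).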

Mus musculus [3] = experiment: Analgesic activity in cerulein-induced mouse model of acute pancreatitis assessed as reduction in myeloperoxidase activity at 10 mg/kg, ip administered at 2 hrs interval for 10 hrs starting from post-first cerulein challenge and measured 12 hrs post-first cerulein challenge; format: functional, organism-based
Outline: (§1)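 Cerulein pancreatitis: 7 hourly i.p. injections of 50 µg/kg; 10 mg/kg compound i.p. at 2, 4, 6, 8 and 10 h. Mice killed at 12 h and pancreas harvested for MPO activity and H&E histology. Ten random fields per slide scored blind by two observers for edema, inflammatory infiltration and acinar necrosis; n = 6.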

Mus musculus [4] = experiment: (§2) Analgesic activity in cerulein-induced mouse model of acute pancreatitis assessed as reduction in pancreatic necrosis at 10 mg/kg, ip administered at 2 hrs interval for 10 hrs starting from post-first cerulein challenge and measured 12 hrs post-first cerulein challenge by H and E staining based histopathological analysis; format: functional, organism-based; outline: as §1
Mus musculus [5] = experiment: as §2, with “inflammatory infiltration” for “necrosis”; format: functional, organism-based; outline: as §1
Mus musculus [6] = experiment: as §2, with “edema” for “necrosis”; format: functional, organism-based; outline: as §1
[7] = biological target: T1, Potassium channel subfamily K member 2 (Homo sapiens); experiment: Activation of recombinant human TREK1 expressed in HEK293T cells assessed as increase in K+ current amplitude at 1 mM by whole cell voltage clamp electrophysiological analysis; format: cell-based
Mus musculus [8] = experiment: Analgesic activity in mouse model of spared nerve injury assessed as reduction in cold hyperalgesia at 30 mg/kg, ip measured at 7 days interval for up to 21 days post spared nerve injury by cold plantar test; format: functional, organism-based
Outline: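 Male mice (BALB/c or C57BL/6, 6-8 weeks) after SNI; compound given i.p. in 5% DMSO, 5% Tween 80, 90% saline. Mice acclimated 3 days on a 6 mm glass plate. A syringe packed with powdered dry ice was applied under the centre of the left hindpaw. Paw withdrawal latency was timed by stopwatch with a 30 s cutoff. Groups compared by unpaired t test or Mann-Whitney.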

Structure (SMILES): Cc1ccc2nc(-c3ccc(NC(=O)C4CCCC4)cc3)sc2c1
- Activity [1]: inactive
- Activity (Mus musculus [2]): inactive
- Activity (Mus musculus [3]): inactive
- Activity (Mus musculus [4]): inactive
- Activity (Mus musculus [5]): inactive
- Activity (Mus musculus [6]): inactive

Structure (SMILES): C[N+](C)(C)CCSS(C)(=O)=O
- Activity [7]: inactive

Structure (SMILES): COC(=O)[C@H]1CC[C@@H](C(=O)Nc2ccc(-c3nc4ccc(C)cc4s3)cc2)C1
- Activity [1]: inactive

Structure (SMILES): CC(C)C[C@H](CN)CC(=O)O
- Activity (Mus musculus [8]): Active
